Results taken from ChEMBL document CHEMBL5058577, “EUbOPEN Chemogenomics Library 2 (Multiplex)” (2022).

Tested on: HEK-293T
Test: Multiplex assay against HEK293T
Assay type: toxicity, cell-based
Conditions: human
Outline: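 Per cents of healthy-nucleus cells form the tubulin, mitochondrial-mass and membrane-permeability phenotype values. Live cells were stained at seeding with Hoechst33342, BioTracker Green Microtubule Cytoskeleton Dye, MitoTracker Red and Annexin V Alexa Fluor 680. After compound addition they were imaged on a CQ1 microscope at 37°C and 5% CO2, and CellPathfinder machine-learning gating split them into Hoechst high-intensity objects or normal cells, normal cells into healthy, pyknosed or fragmented nuclei, and pyknosed cells into mitotic or apoptotic.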

[1] = 12 h, 1 µM, compound concentration 1 uM, replicate 1
[2] = 12 h, 1 µM, compound concentration 1 uM, replicate 2
[3] = 12 h, 10 µM, compound concentration 10 uM, replicate 1
[4] = 12 h, 10 µM, compound concentration 10 uM, replicate 2
[5] = 24 h, 1 µM, compound concentration 1 uM, replicate 1
[6] = 24 h, 1 µM, compound concentration 1 uM, replicate 2
[7] = 24 h, 10 µM, compound concentration 10 uM, replicate 1
[8] = 24 h, 10 µM, compound concentration 10 uM, replicate 2
[9] = 48 h, 1 µM, compound concentration 1 uM, replicate 1
[10] = 48 h, 1 µM, compound concentration 1 uM, replicate 2
[11] = 48 h, 10 µM, compound concentration 10 uM, replicate 1
[12] = 48 h, 10 µM, compound concentration 10 uM, replicate 2

## CN1CCN2c3ccccc3Cc3ccccc3C2C1.Cl (stereo not given) [MIANSERIN HYDROCHLORIDE]
[1]
  Population Apoptotic (%): 23%
  Population Fragmented Nuclei (%): 5%
  Population Healthy Nuclei (%): 79%
  Population Hoechst High Intensity Objects (%): 5%
  Population Membrane Permeable-Phenotype (%): 0%
  Population Mitochondria Different-Phenotype (%): 36%
  Population Mitotic Cells (%): 76%
  Population Normal (%): 94%
  Population Pyknosed Nuclei (%): 14%
  Population Tubulin-Different-Phenotype (%): 21%
  Total Cell Count: 338
[2]
  Population Apoptotic (%): 46%
  Population Fragmented Nuclei (%): 7%
  Population Healthy Nuclei (%): 77%
  Population Hoechst High Intensity Objects (%): 10%
  Population Mitochondria Different-Phenotype (%): 63%
  Population Mitotic Cells (%): 53%
  Population Normal (%): 89%
  Population Tubulin-Different-Phenotype (%): 17%
  Total Cell Count: 376
[3]
  Population Apoptotic (%): 34%
  Population Fragmented Nuclei (%): 5%
  Population Healthy Nuclei (%): 81%
  Population Hoechst High Intensity Objects (%): 9%
  Population Membrane Permeable-Phenotype (%): 1%
  Population Mitochondria Different-Phenotype (%): 45%
  Population Mitotic Cells (%): 65%
  Population Normal (%): 90%
  Population Pyknosed Nuclei (%): 13%
  Population Tubulin-Different-Phenotype (%): 40%
  Total Cell Count: 410
[4]
  Population Apoptotic (%): 42%
  Population Healthy Nuclei (%): 85%
  Population Hoechst High Intensity Objects (%): 4%
  Population Membrane Permeable-Phenotype (%): 0%
  Population Mitochondria Different-Phenotype (%): 53%
  Population Mitotic Cells (%): 57%
  Population Normal (%): 95%
  Population Pyknosed Nuclei (%): 8%
  Population Tubulin-Different-Phenotype (%): 28%
  Total Cell Count: 491
[5]
  Population Apoptotic (%): 22%
  Population Fragmented Nuclei (%): 9%
  Population Healthy Nuclei (%): 80%
  Population Hoechst High Intensity Objects (%): 1%
  Population Membrane Permeable-Phenotype (%): 0%
  Population Mitochondria Different-Phenotype (%): 21%
  Population Mitotic Cells (%): 77%
  Population Normal (%): 98%
  Population Pyknosed Nuclei (%): 10%
  Population Tubulin-Different-Phenotype (%): 14%
  Total Cell Count: 479
[6]
  Population Apoptotic (%): 26%
  Population Fragmented Nuclei (%): 10%
  Population Hoechst High Intensity Objects (%): 8%
  Population Mitochondria Different-Phenotype (%): 37%
  Population Mitotic Cells (%): 73%
  Population Normal (%): 91%
  Population Pyknosed Nuclei (%): 9%
  Population Tubulin-Different-Phenotype (%): 16%
  Total Cell Count: 486
[7]
  Population Apoptotic (%): 24%
  Population Fragmented Nuclei (%): 8%
  Population Healthy Nuclei (%): 77%
  Population Hoechst High Intensity Objects (%): 5%
  Population Membrane Permeable-Phenotype (%): 0%
  Population Mitochondria Different-Phenotype (%): 31%
  Population Mitotic Cells (%): 75%
  Population Normal (%): 94%
  Population Pyknosed Nuclei (%): 14%
  Population Tubulin-Different-Phenotype (%): 34%
  Total Cell Count: 486
[8]
  Population Apoptotic (%): 32%
  Population Fragmented Nuclei (%): 5%
  Population Healthy Nuclei (%): 84%
  Population Hoechst High Intensity Objects (%): 3%
  Population Mitochondria Different-Phenotype (%): 36%
  Population Mitotic Cells (%): 67%
  Population Normal (%): 96%
  Population Pyknosed Nuclei (%): 10%
  Population Tubulin-Different-Phenotype (%): 21%
  Total Cell Count: 612
[9]
  Population Apoptotic (%): 13%
  Population Fragmented Nuclei (%): 15%
  Population Healthy Nuclei (%): 77%
  Population Hoechst High Intensity Objects (%): 1%
  Population Membrane Permeable-Phenotype (%): 1%
  Population Mitochondria Different-Phenotype (%): 15%
  Population Mitotic Cells (%): 86%
  Population Normal (%): 98%
  Population Pyknosed Nuclei (%): 6%
  Population Tubulin-Different-Phenotype (%): 9%
  Total Cell Count: 812
[10]
  Population Apoptotic (%): 37%
  Population Fragmented Nuclei (%): 16%
  Population Healthy Nuclei (%): 78%
  Population Hoechst High Intensity Objects (%): 3%
  Population Membrane Permeable-Phenotype (%): 0%
  Population Mitochondria Different-Phenotype (%): 18%
  Population Mitotic Cells (%): 62%
  Population Normal (%): 96%
  Population Pyknosed Nuclei (%): 4%
  Total Cell Count: 761
[11]
  Population Apoptotic (%): 24%
  Population Fragmented Nuclei (%): 14%
  Population Healthy Nuclei (%): 76%
  Population Hoechst High Intensity Objects (%): 2%
  Population Membrane Permeable-Phenotype (%): 0%
  Population Mitochondria Different-Phenotype (%): 18%
  Population Mitotic Cells (%): 75%
  Population Normal (%): 97%
  Population Pyknosed Nuclei (%): 8%
  Population Tubulin-Different-Phenotype (%): 17%
  Total Cell Count: 702
[12]
  Population Apoptotic (%): 35%
  Population Healthy Nuclei (%): 79%
  Population Hoechst High Intensity Objects (%): 1%
  Population Membrane Permeable-Phenotype (%): 1%
  Population Mitochondria Different-Phenotype (%): 14%
  Population Mitotic Cells (%): 64%
  Population Normal (%): 98%
  Population Pyknosed Nuclei (%): 6%
  Population Tubulin-Different-Phenotype (%): 11%
  Total Cell Count: 860

## COc1cc2nc(N3CCN(C(=O)COc4c(OC)cccc4C(C)C)CC3)nc(N)c2cc1OC.Cl.Cl
[1]
  Population Apoptotic (%): 35%
  Population Fragmented Nuclei (%): 12%
  Population Healthy Nuclei (%): 77%
  Population Hoechst High Intensity Objects (%): 5%
  Population Membrane Permeable-Phenotype (%): 0%
  Population Mitochondria Different-Phenotype (%): 48%
  Population Mitotic Cells (%): 64%
  Population Normal (%): 94%
  Population Pyknosed Nuclei (%): 9%
  Population Tubulin-Different-Phenotype (%): 23%
  Total Cell Count: 402
[2]
  Population Apoptotic (%): 46%
  Population Fragmented Nuclei (%): 8%
  Population Healthy Nuclei (%): 81%
  Population Hoechst High Intensity Objects (%): 4%
  Population Mitochondria Different-Phenotype (%): 58%
  Population Mitotic Cells (%): 53%
  Population Normal (%): 95%
  Population Tubulin-Different-Phenotype (%): 18%
  Total Cell Count: 365
[3]
  Population Apoptotic (%): 52%
  Population Fragmented Nuclei (%): 13%
  Population Healthy Nuclei (%): 69%
  Population Hoechst High Intensity Objects (%): 25%
  Population Membrane Permeable-Phenotype (%): 1%
  Population Mitochondria Different-Phenotype (%): 74%
  Population Mitotic Cells (%): 48%
  Population Normal (%): 74%
  Population Pyknosed Nuclei (%): 17%
  Population Tubulin-Different-Phenotype (%): 81%
  Total Cell Count: 386
[4]
  Population Apoptotic (%): 57%
  Population Fragmented Nuclei (%): 14%
  Population Healthy Nuclei (%): 67%
  Population Hoechst High Intensity Objects (%): 18%
  Population Membrane Permeable-Phenotype (%): 3%
  Population Mitochondria Different-Phenotype (%): 66%
  Population Mitotic Cells (%): 42%
  Population Normal (%): 81%
  Population Pyknosed Nuclei (%): 18%
  Population Tubulin-Different-Phenotype (%): 66%
  Total Cell Count: 286
[5]
  Population Apoptotic (%): 35%
  Population Fragmented Nuclei (%): 11%
  Population Healthy Nuclei (%): 77%
  Population Hoechst High Intensity Objects (%): 5%
  Population Membrane Permeable-Phenotype (%): 0%
  Population Mitochondria Different-Phenotype (%): 27%
  Population Mitotic Cells (%): 64%
  Population Normal (%): 95%
  Population Pyknosed Nuclei (%): 10%
  Population Tubulin-Different-Phenotype (%): 19%
  Total Cell Count: 540
[6]
  Population Apoptotic (%): 42%
  Population Fragmented Nuclei (%): 8%
  Population Healthy Nuclei (%): 84%
  Population Hoechst High Intensity Objects (%): 2%
  Population Mitochondria Different-Phenotype (%): 44%
  Population Mitotic Cells (%): 57%
  Population Normal (%): 97%
  Population Pyknosed Nuclei (%): 7%
  Population Tubulin-Different-Phenotype (%): 16%
  Total Cell Count: 472
[7]
  Population Apoptotic (%): 42%
  Population Fragmented Nuclei (%): 14%
  Population Healthy Nuclei (%): 64%
  Population Hoechst High Intensity Objects (%): 29%
  Population Membrane Permeable-Phenotype (%): 2%
  Population Mitochondria Different-Phenotype (%): 68%
  Population Mitotic Cells (%): 57%
  Population Normal (%): 70%
  Population Pyknosed Nuclei (%): 21%
  Population Tubulin-Different-Phenotype (%): 69%
  Total Cell Count: 498
[8]
  Population Apoptotic (%): 51%
  Population Fragmented Nuclei (%): 13%
  Population Healthy Nuclei (%): 59%
  Population Hoechst High Intensity Objects (%): 39%
  Population Mitochondria Different-Phenotype (%): 72%
  Population Mitotic Cells (%): 48%
  Population Normal (%): 60%
  Population Pyknosed Nuclei (%): 27%
  Population Tubulin-Different-Phenotype (%): 63%
  Total Cell Count: 286
[9]
  Population Apoptotic (%): 28%
  Population Fragmented Nuclei (%): 16%
  Population Healthy Nuclei (%): 76%
  Population Hoechst High Intensity Objects (%): 2%
  Population Membrane Permeable-Phenotype (%): 1%
  Population Mitochondria Different-Phenotype (%): 18%
  Population Mitotic Cells (%): 71%
  Population Normal (%): 97%
  Population Pyknosed Nuclei (%): 6%
  Population Tubulin-Different-Phenotype (%): 11%
  Total Cell Count: 930
[10]
  Population Apoptotic (%): 11%
  Population Fragmented Nuclei (%): 15%
  Population Healthy Nuclei (%): 78%
  Population Hoechst High Intensity Objects (%): 3%
  Population Membrane Permeable-Phenotype (%): 0%
  Population Mitotic Cells (%): 88%
  Population Normal (%): 96%
  Population Tubulin-Different-Phenotype (%): 12%
  Total Cell Count: 737
[11]
  Population Apoptotic (%): 31%
  Population Fragmented Nuclei (%): 18%
  Population Healthy Nuclei (%): 56%
  Population Hoechst High Intensity Objects (%): 41%
  Population Membrane Permeable-Phenotype (%): 3%
  Population Mitochondria Different-Phenotype (%): 48%
  Population Mitotic Cells (%): 68%
  Population Normal (%): 58%
  Population Pyknosed Nuclei (%): 25%
  Population Tubulin-Different-Phenotype (%): 56%
  Total Cell Count: 660
[12]
  Population Apoptotic (%): 30%
  Population Fragmented Nuclei (%): 17%
  Population Healthy Nuclei (%): 59%
  Population Hoechst High Intensity Objects (%): 46%
  Population Membrane Permeable-Phenotype (%): 1%
  Population Mitochondria Different-Phenotype (%): 49%
  Population Mitotic Cells (%): 69%
  Population Normal (%): 53%
  Population Pyknosed Nuclei (%): 23%
  Population Tubulin-Different-Phenotype (%): 38%
  Total Cell Count: 430
